Reference: ChEMBL document CHEMBL4393740, “Preparation and biological evaluation of soluble tetrapeptide epoxyketone proteasome inhibitors” (Bioorg Med Chem, 2019)
pIC50: −log10 of the molar value.

Experiments:
[1] = target: T1, Proteasome Macropain subunit MB1 (Homo sapiens, UniProt P28074); experiment: Inhibition of human chymotrypsin-like activity of 20S proteasome using Suc-LLVY-AMC as substrate pre-incubated for 10 mins followed by substrate addition and measured after 1 hr by spectrofluorimetry; settings: for pIC50: read-out: IC50
T1 sequence (P28074 whole entry): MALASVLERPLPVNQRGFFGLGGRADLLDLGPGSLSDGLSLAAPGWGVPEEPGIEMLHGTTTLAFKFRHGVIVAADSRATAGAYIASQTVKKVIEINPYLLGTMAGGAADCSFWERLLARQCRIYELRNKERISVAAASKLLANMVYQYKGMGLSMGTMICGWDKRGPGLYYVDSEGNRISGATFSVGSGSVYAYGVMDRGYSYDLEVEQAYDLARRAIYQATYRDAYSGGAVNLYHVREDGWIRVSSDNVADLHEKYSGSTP

RPMI-8226 = experiment: Cytotoxicity against human RPMI8226 cells assessed as cell viability measured after 72 hrs by celltiter96 aqueous cell proliferation assay; format: functional, cell-based; settings: RPMI-8226, 72 h
Procedure, shortened: (§1)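 Suspension cells in log phase plated at 5000 (RPMI8226) or 10000 (U266B1) cells per well. Viability read after 72 h by MTS-type CellTiter 96 AQueous One assay on a plate reader. IC50 reported, three repeats.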

U-266 = experiment: Cytotoxicity against human U266B1 cells assessed as cell viability measured after 72 hrs by celltiter96 aqueous cell proliferation assay; format: functional, cell-based; settings: U-266, 72 h; procedure, shortened: as §1
[2] = Half life in dog liver microsomes at 1 uM pre-incubated for 5 mins followed by NADP+ addition and measured up to 20 mins by LC-MS analysis; format: ADME, Canis lupus familiaris, Microsome
[3] = Half life in human liver microsomes at 1 uM pre-incubated for 5 mins followed by NADP+ addition and measured up to 20 mins by LC-MS analysis; format: ADME, Microsome
Procedure, shortened: (§2)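 Mixture held 1 µM compound, 0.5 mg/mL microsomal protein (in-house pooled Balb/c mouse or pooled human), 100 mM Tris-HCl pH 7.4, and an NADPH-generating system (5 mM isocitric acid, 0.2 U/mL isocitric dehydrogenase, 5 mM MgCl2, 1 mM NADP+). Preincubated 5 min at 37 °C, started with NADP+, sampled at 0, 5, 10, 20 min. Quenched with cold acetonitrile containing 1 µM phenytoin internal standard. Compound loss measured by LC-MS/MS. Controls omitted NADPH and/or microsomes.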

[4] = Intrinsic clearance in monkey liver microsomes at 1 uM pre-incubated for 5 min followed by NADP+ addition and measured up to 20 mins by LC-MS analysis; format: ADME, Macaca mulatta, Microsome; settings: rhesus monkey, read-out: CLH
[5] = Half life in rat liver microsomes at 1 uM pre-incubated for 5 mins followed by NADP+ addition and measured up to 20 mins by LC-MS analysis; format: ADME, Microsome
[6] = Half life in BALB/c mouse liver microsomes at 1 uM pre-incubated for 5 mins followed by NADP+ addition and measured up to 20 mins by LC-MS analysis; format: ADME, Microsome; procedure, shortened: as §2
[7] = target: Voltage-gated inwardly rectifying potassium channel KCNH2 (Homo sapiens, UniProt Q12809); experiment: Inhibition of human ERG in HEK293 cells assessed as effect on QT interval; format: cell-based
[8] = Half life in monkey liver microsomes at 1 uM pre-incubated for 5 mins followed by NADP+ addition and measured up to 20 mins by LC-MS analysis; format: ADME, Macaca mulatta, Microsome; settings: rhesus monkey
[9] = Intrinsic clearance in BALB/c mouse liver microsomes at 1 uM pre-incubated for 5 mins followed by NADP+ addition and measured up to 20 mins by LC-MS analysis; format: ADME, Microsome; settings: read-out: CLH; procedure, shortened: as §2
ARH-77 = experiment: Antitumour activity against human ARH77 cells xenografted in nude mouse assessed as tumor growth at 5mg/kg, iv dosed at day 1 ,4, 8 ,11, 15 and 18 for 3 weeks and measured every 2 days by caliper method relative to control; format: functional
Procedure, shortened: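 Nude mice given subcutaneous 1 × 10^7 ARH77 cells. Randomized at mean tumour 100-150 mm3 into treatment and control groups, n = 5. Dosed i.v. 5 mg/kg on days 1, 4, 8, 11, 15 and 18 for 3 weeks. Tumours sized by caliper, V = length×width²/2, RTV = Vt/V0. T/C% = mean RTV treated / mean RTV control × 100.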

[10] = Intrinsic clearance in dog liver microsomes at 1 uM pre-incubated for 5 mins followed by NADP+ addition and measured up to 20 mins by LC-MS analysis; format: ADME, Canis lupus familiaris, Microsome; settings: read-out: CLH
[11] = Intrinsic clearance in human liver microsomes at 1 uM pre-incubated for 5 min followed by NADP+ addition and measured up to 20 mins by LC-MS analysis; format: ADME, Microsome; settings: read-out: CLH; procedure, shortened: as §2
[12] = Intrinsic clearance in rat liver microsomes at 1 uM pre-incubated for 5 mins followed by NADP+ addition and measured up to 20 mins by LC-MS analysis; format: ADME, Microsome; settings: read-out: CLH

Sequence of Voltage-gated inwardly rectifying potassium channel KCNH2 (Q12809 whole entry): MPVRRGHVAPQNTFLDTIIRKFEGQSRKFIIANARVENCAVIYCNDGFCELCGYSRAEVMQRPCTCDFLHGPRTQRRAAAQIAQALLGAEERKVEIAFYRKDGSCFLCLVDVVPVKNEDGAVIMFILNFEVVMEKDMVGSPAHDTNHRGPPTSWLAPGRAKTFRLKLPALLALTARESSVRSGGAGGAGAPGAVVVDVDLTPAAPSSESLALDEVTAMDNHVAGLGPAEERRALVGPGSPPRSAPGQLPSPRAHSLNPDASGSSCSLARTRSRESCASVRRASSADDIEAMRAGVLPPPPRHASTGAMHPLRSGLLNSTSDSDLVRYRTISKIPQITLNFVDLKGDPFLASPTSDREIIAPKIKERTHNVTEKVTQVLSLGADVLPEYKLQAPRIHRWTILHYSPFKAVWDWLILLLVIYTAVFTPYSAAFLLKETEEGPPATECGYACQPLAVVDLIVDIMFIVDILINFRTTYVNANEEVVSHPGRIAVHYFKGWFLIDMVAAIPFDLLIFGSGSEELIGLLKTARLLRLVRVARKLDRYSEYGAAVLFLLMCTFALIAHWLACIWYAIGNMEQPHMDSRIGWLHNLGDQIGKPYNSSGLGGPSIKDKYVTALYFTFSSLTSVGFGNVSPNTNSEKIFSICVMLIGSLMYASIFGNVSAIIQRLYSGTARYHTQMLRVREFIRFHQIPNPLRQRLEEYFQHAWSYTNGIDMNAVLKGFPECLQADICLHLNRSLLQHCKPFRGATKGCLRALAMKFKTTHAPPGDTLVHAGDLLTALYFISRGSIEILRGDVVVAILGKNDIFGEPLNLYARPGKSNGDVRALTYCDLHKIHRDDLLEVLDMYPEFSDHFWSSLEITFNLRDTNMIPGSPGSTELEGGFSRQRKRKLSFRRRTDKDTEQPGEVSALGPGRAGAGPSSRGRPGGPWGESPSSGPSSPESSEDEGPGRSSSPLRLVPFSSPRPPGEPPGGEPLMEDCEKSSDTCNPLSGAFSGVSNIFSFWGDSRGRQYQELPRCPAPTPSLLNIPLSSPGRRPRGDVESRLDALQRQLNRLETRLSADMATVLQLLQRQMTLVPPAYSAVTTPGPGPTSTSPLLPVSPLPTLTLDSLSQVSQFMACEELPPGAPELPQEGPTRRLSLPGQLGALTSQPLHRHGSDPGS

SMILES: CC[C@H](NC(=O)[C@H](CCc1ccccc1)NC(=O)c1cc(C)on1)C(=O)N[C@@H](Cc1ccccc1)C(=O)N[C@@H](CC(C)C)C(=O)[C@@]1(C)CO1
- pIC50 [1]: 7.43
- pIC50 (RPMI-8226): 7.33
- pIC50 (U-266): 7.34

SMILES: CC(C)C[C@H](NC(=O)[C@H](CCc1ccccc1)NC(=O)CN1CCOCC1)C(=O)NCC(=O)N[C@@H](CC(C)C)C(=O)[C@@]1(C)CO1
- IC50 [1]: Not Active

SMILES: Cc1cc(C(=O)NCC(=O)N[C@@H](CC(C)C)C(=O)N[C@@H](Cc2ccccc2)C(=O)N[C@@H](CC(C)C)C(=O)[C@@]2(C)CO2)no1
- pIC50 [1]: 7.25

SMILES: CC(C)C[C@H](NC(=O)[C@H](CCc1ccccc1)NC(=O)CN1CCOCC1)C(=O)N[C@@H](Cc1cscn1)C(=O)N[C@@H](CC(C)C)C(=O)[C@@]1(C)CO1
- pIC50 [1]: 7.57
- pIC50 (RPMI-8226): 7.11
- pIC50 (U-266): 7.25

SMILES: CC(C)C[C@H](NC(=O)[C@H](CCc1ccccc1)NC(=O)CN1CCOCC1)C(=O)N[C@@H](Cc1ccccc1)C(=O)N[C@@H](CCc1ccccc1)C(=O)[C@@]1(C)CO1
- pIC50 [1]: 6.14

SMILES: CC(C)C[C@H](NC(=O)[C@H](Cc1ccsc1)NC(=O)CN1CCOCC1)C(=O)N[C@@H](Cc1ccccc1)C(=O)N[C@@H](CC(C)C)C(=O)[C@@]1(C)CO1
- pIC50 [1]: 7.35
- pIC50 (RPMI-8226): 7.46
- pIC50 (U-266): 7.62

SMILES: CCCC[C@H](NC(=O)[C@H](Cc1ccccc1)NC(=O)[C@H](CC(C)C)NC(=O)[C@H](CCc1ccccc1)NC(=O)CN1CCOCC1)C(=O)[C@@]1(C)CO1
- pIC50 [1]: 7.28

SMILES: CCCC[C@H](NC(=O)[C@H](CC(C)C)NC(=O)[C@H](CCc1ccccc1)NC(=O)CN1CCOCC1)C(=O)N[C@@H](CC(C)C)C(=O)[C@@]1(C)CO1
- pIC50 [1]: 6.79

SMILES: COC[C@H](NC(=O)c1cc(C)on1)C(=O)N[C@@H](CC(C)C)C(=O)N[C@@H](Cc1ccccc1)C(=O)N[C@@H](CC(C)C)C(=O)[C@@]1(C)CO1
- pIC50 [1]: 7.51

SMILES: Cc1cc(C(=O)N[C@@H](Cc2cscn2)C(=O)N[C@@H](CC(C)C)C(=O)N[C@@H](Cc2ccccc2)C(=O)N[C@@H](CC(C)C)C(=O)[C@@]2(C)CO2)no1
- pIC50 [1]: 7.69

SMILES: Cc1cc(C(=O)N[C@@H](CCc2ccccc2)C(=O)N[C@@H](CC2CCCC2)C(=O)N[C@@H](Cc2ccccc2)C(=O)N[C@@H](CC(C)C)C(=O)[C@@]2(C)CO2)no1
- pIC50 [1]: 7.44

SMILES: CC(C)C[C@H](NC(=O)[C@H](CCc1ccccc1)NC(=O)CN1CCOCC1)C(=O)N[C@@H](Cc1ccccc1)C(=O)N[C@@H](Cc1ccccc1)C(=O)[C@@]1(C)CO1
- pIC50 [1]: 6.86

SMILES: CC(C)C[C@H](NC(=O)[C@H](Cc1cscn1)NC(=O)c1cc(Cl)ccc1Cl)C(=O)N[C@@H](Cc1ccccc1)C(=O)N[C@@H](CC(C)C)C(=O)[C@@]1(C)CO1
- pIC50 [1]: 7.19

SMILES: Cc1cc(C(=O)N[C@@H](CCc2ccccc2)C(=O)N[C@@H](Cc2ccccn2)C(=O)N[C@@H](Cc2ccccc2)C(=O)N[C@@H](CC(C)C)C(=O)[C@@]2(C)CO2)no1
- IC50 [1]: Not Active

SMILES: CC(C)C[C@H](NC(=O)[C@H](Cc1cc2ccccc2s1)NC(=O)CN1CCOCC1)C(=O)N[C@@H](Cc1ccccc1)C(=O)N[C@@H](CC(C)C)C(=O)[C@@]1(C)CO1
- pIC50 [1]: 7.47
- pIC50 (RPMI-8226): 7.27
- pIC50 (U-266): 7.48

SMILES: Cc1cc(C(=O)N[C@@H](CCc2ccccc2)C(=O)N[C@H](C(=O)N[C@@H](Cc2ccccc2)C(=O)N[C@@H](CC(C)C)C(=O)[C@@]2(C)CO2)C2CC2)no1
- pIC50 [1]: 7.49

SMILES: CC(C)C[C@H](NC(=O)[C@H](Cc1cscn1)NC(=O)CO)C(=O)N[C@@H](Cc1ccccc1)C(=O)N[C@@H](CC(C)C)C(=O)[C@@]1(C)CO1
- pIC50 [1]: 7.28

SMILES: CC[C@H](NC(=O)[C@H](CC(C)C)NC(=O)[C@H](CCc1ccccc1)NC(=O)CN1CCOCC1)C(=O)N[C@@H](CC(C)C)C(=O)[C@@]1(C)CO1
- pIC50 [1]: 7.01

SMILES: Cc1cc(C(=O)N[C@@H](Cc2ccccn2)C(=O)N[C@@H](CC(C)C)C(=O)N[C@@H](Cc2ccccc2)C(=O)N[C@@H](CC(C)C)C(=O)[C@@]2(C)CO2)no1
- pIC50 [1]: 7.22

SMILES: COC[C@H](NC(=O)c1cc(C)on1)C(=O)NCC(=O)N[C@@H](Cc1ccccc1)C(=O)N[C@@H](CC(C)C)C(=O)[C@@]1(C)CO1
- IC50 [1]: Not Active

SMILES: CC(C)C[C@H](NC(=O)[C@H](CCc1ccccc1)NC(=O)CN1CCOCC1)C(=O)N[C@@H](Cc1ccccc1)C(=O)N[C@@H](CC(C)C)C(=O)[C@@]1(C)CO1 [CARFILZOMIB]
- half-life at 1 µM [2]: 14.6 s
- half-life at 1 µM [3]: 17.2 s
- microsomal CLint at 1 µM [4]: > 1390 µL/min/mg
- pIC50 (RPMI-8226): 7.41
- half-life at 1 µM [5]: 37.2 s
- half-life at 1 µM [6]: 20.4 s
- pIC50 [7]: 4.04
- half-life at 1 µM [8]: < 60 s
- microsomal CLint at 1 µM [9]: 4100 µL/min/mg
- T/C (ARH-77): 34.6%
- pIC50 (U-266): 7.45
- microsomal CLint at 1 µM [10]: 5670 µL/min/mg
- microsomal CLint at 1 µM [11]: 4850 µL/min/mg
- microsomal CLint at 1 µM [12]: 2230 µL/min/mg

SMILES: CC(C)C[C@H](NC(=O)[C@H](CCc1ccccc1)NC(=O)CN1CCOCC1)C(=O)N[C@@H](Cc1cc2ccccc2s1)C(=O)N[C@@H](CC(C)C)C(=O)[C@@]1(C)CO1
- pIC50 [1]: 7.43
- pIC50 (RPMI-8226): 7.06
- pIC50 (U-266): 7.09

SMILES: Cc1cc(C(=O)N[C@@H](CCc2ccccc2)C(=O)N[C@H](C(=O)N[C@@H](Cc2ccccc2)C(=O)N[C@@H](CC(C)C)C(=O)[C@@]2(C)CO2)C2CCCCC2)no1
- pIC50 [1]: 7.51
- pIC50 (RPMI-8226): 7.83
- pIC50 (U-266): 7.63

SMILES: Cc1cc(C(=O)N[C@@H](Cc2cc3ccccc3[nH]2)C(=O)N[C@@H](CC(C)C)C(=O)N[C@@H](Cc2ccccc2)C(=O)N[C@@H](CC(C)C)C(=O)[C@@]2(C)CO2)no1
- pIC50 [1]: 7.59

SMILES: COC[C@H](NC(=O)[C@H](CCc1ccccc1)NC(=O)c1cc(C)on1)C(=O)N[C@@H](Cc1ccccc1)C(=O)N[C@@H](CC(C)C)C(=O)[C@@]1(C)CO1
- pIC50 [1]: 7.29

SMILES: CC(C)C[C@H](NC(=O)[C@H](Cc1cscn1)NC(=O)c1cnccn1)C(=O)N[C@@H](Cc1ccccc1)C(=O)N[C@@H](CC(C)C)C(=O)[C@@]1(C)CO1
- pIC50 [1]: 7.41

SMILES: CC[C@H](NC(=O)[C@H](Cc1ccccc1)NC(=O)[C@H](CC(C)C)NC(=O)[C@H](CCc1ccccc1)NC(=O)CN1CCOCC1)C(=O)[C@@]1(C)CO1
- pIC50 [1]: 7.11

SMILES: Cc1cc(C(=O)N[C@H](C(=O)N[C@@H](CC(C)C)C(=O)N[C@@H](Cc2ccccc2)C(=O)N[C@@H](CC(C)C)C(=O)[C@@]2(C)CO2)C2CC2)no1
- pIC50 [1]: 7.37

SMILES: Cc1cc(C(=O)N[C@@H](CC(C)C)C(=O)N[C@@H](CC(C)C)C(=O)N[C@@H](Cc2ccccc2)C(=O)N[C@@H](CC(C)C)C(=O)[C@@]2(C)CO2)no1
- pIC50 [1]: 7.38

SMILES: Cc1cc(C(=O)N[C@@H](CCc2ccccc2)C(=O)N[C@@H](Cc2cscn2)C(=O)N[C@@H](Cc2ccccc2)C(=O)N[C@@H](CC(C)C)C(=O)[C@@]2(C)CO2)no1
- IC50 [1]: Not Active

SMILES: Cc1cc(C(=O)N[C@@H](CCc2ccccc2)C(=O)N[C@H](C(=O)N[C@@H](Cc2ccccc2)C(=O)N[C@@H](CC(C)C)C(=O)[C@@]2(C)CO2)[C@@H](C)O)no1
- pIC50 [1]: 7.32
